In brackets after ≈: the same amount, converted by molar mass.

The subject of data set [1] is Staphylococcus aureus. Briefly: Antimicrobial activity against Staphylococcus aureus isolate MN 1255 after 24 hrs by broth microdilution method. In kind it is functional. The following applies: isolate MN 1255, 24 h. In outline:
(§1)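 Broth microdilution following NCCLS M7-A4; ATCC strains and clinical isolates from a provincial hospital.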
Background: Broth dilution looks for growth in wells or tubes with falling amounts of substance.

Data set [2] deals with Staphylococcus aureus. Briefly: Antimicrobial activity against Staphylococcus aureus isolate CL 938 after 24 hrs by broth microdilution method. In kind it is functional. The note with it: isolate CL 938, 24 h. An outline of the steps: as §1
Data set [3] relates to Staphylococcus aureus. Briefly: Antimicrobial activity against Staphylococcus aureus isolate RN4220 pmz1 after 24 hrs by broth microdilution method. In kind it is functional. The following applies: isolate RN4220 pmz1, 24 h. In outline:
(§2)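 Broth microdilution following NCCLS M7-A4, using ATCC strains and clinical isolates from a provincial hospital.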

Data set [4] has as its system Staphylococcus aureus. Nature of the data set: Antimicrobial activity against Staphylococcus aureus isolate 934334 after 24 hrs by broth microdilution method. In kind it is functional. The following applies: isolate 934334, 24 h. An outline of the steps:
as §1

For data set [5], the system named is Staphylococcus aureus. Nature of the data set: Antimicrobial activity against Staphylococcus aureus isolate Smith ATCC 13709 after 24 hrs by broth microdilution method. In kind it is functional. The following applies: isolate Smith ATCC 13709, 24 h. In outline:
as §2

For data set [6], the system named is Staphylococcus aureus. Nature of the data set: Antimicrobial activity against Staphylococcus aureus isolate 929003 after 24 hrs by broth microdilution method. In kind it is functional. The note with it: isolate 929003, 24 h. An outline of the steps:
as §1

Data set [7] has as its system Staphylococcus aureus. Nature of the data set: Antimicrobial activity against Staphylococcus aureus isolate NEQAS 4026 after 24 hrs by broth microdilution method. In kind it is functional. The following applies: isolate NEQAS 4026, 24 h. In outline:
as §1

The subject of data set [8] is Staphylococcus aureus. Briefly: Antimicrobial activity against Staphylococcus aureus isolate RN1024 after 24 hrs by broth microdilution method. In kind it is functional. The note with it: isolate RN1024, 24 h. In outline:
as §2

Data set [9] has as its system Staphylococcus aureus. Nature of the data set: Antimicrobial activity against Staphylococcus aureus ATCC 29213 after 24 hrs by broth microdilution method. In kind it is functional. The following applies: ATCC 29213, 24 h. An outline of the steps:
as §1

Data set [10] concerns Staphylococcus aureus. Briefly: Antimicrobial activity against Staphylococcus aureus isolate 929035 after 24 hrs by broth microdilution method. In kind it is functional. The note with it: isolate 929035, 24 h. An outline of the steps:
as §1

The test system of data set [11] is Staphylococcus aureus. Briefly: Antimicrobial activity against Staphylococcus aureus isolate CL 939 after 24 hrs by broth microdilution method. In kind it is functional. The following applies: isolate CL 939, 24 h. In outline: as §2
Data set [12] relates to Staphylococcus aureus. Briefly: Antimicrobial activity against Staphylococcus aureus isolate RN1030 after 24 hrs by broth microdilution method. In kind it is functional. The note with it: isolate RN1030, 24 h. An outline of the steps: as §2
Data set [13] concerns Staphylococcus aureus. Nature of the data set: Antimicrobial activity against Staphylococcus aureus isolate CL 1033 after 24 hrs by broth microdilution method. In kind it is functional. The note with it: isolate CL 1033, 24 h. In outline:
as §1

Data set [14] concerns Staphylococcus aureus. Nature of the data set: Antimicrobial activity against Staphylococcus aureus isolate 934387 after 24 hrs by broth microdilution method. In kind it is functional. The note with it: isolate 934387, 24 h. In outline: as §2
For data set [15], the system named is Staphylococcus aureus. Briefly: Antimicrobial activity against Staphylococcus aureus isolate MILES HALL after 24 hrs by broth microdilution method. In kind it is functional. An outline of the steps: as §2
Data set [16] has as its system Staphylococcus aureus. Briefly: Antimicrobial activity against Staphylococcus aureus isolate OGA833 after 24 hrs by broth microdilution method. The note with it: isolate OGA833, 24 h. In kind it is functional. An outline of the steps:
as §1

Data set [17] concerns Staphylococcus aureus. Briefly: Antimicrobial activity against Staphylococcus aureus isolate 306 after 24 hrs by broth microdilution method. The note with it: isolate 306, 24 h. In kind it is functional. An outline of the steps: as §1
Data set [18] relates to Staphylococcus aureus. Briefly: Antimicrobial activity against Staphylococcus aureus isolate NEQAS 4158 after 24 hrs by broth microdilution method. In kind it is functional. The note with it: isolate NEQAS 4158, 24 h. An outline of the steps: as §1
Data set [19] has as its system Staphylococcus aureus. Nature of the data set: Antimicrobial activity against Staphylococcus aureus isolate 934324 after 24 hrs by broth microdilution method. In kind it is functional. The following applies: isolate 934324, 24 h. An outline of the steps:
as §1

Data set [20] deals with Staphylococcus aureus. Briefly: Antimicrobial activity against Staphylococcus aureus isolate Ealing 32 after 24 hrs by broth microdilution method. In kind it is functional. The following applies: isolate Ealing 32, 24 h. An outline of the steps:
as §1

Data set [21] concerns Staphylococcus aureus. Nature of the data set: Antimicrobial activity against Staphylococcus aureus isolate Ealing 23 after 24 hrs by broth microdilution method. In kind it is functional. The note with it: isolate Ealing 23, 24 h. An outline of the steps: as §2
For data set [22], the system named is Staphylococcus aureus. Nature of the data set: Antimicrobial activity against Staphylococcus aureus isolate 934335 after 24 hrs by broth microdilution method. The note with it: isolate 934335, 24 h. In kind it is functional. In outline: as §1
In data set [23] the test system is Staphylococcus aureus. Nature of the data set: Antimicrobial activity against Staphylococcus aureus isolate RUSSELL after 24 hrs by broth microdilution method. In kind it is functional. An outline of the steps:
as §2

Data set [24] concerns Staphylococcus aureus. Nature of the data set: Antimicrobial activity against Staphylococcus aureus isolate F89 after 24 hrs by broth microdilution method. In kind it is functional. The note with it: isolate F89, 24 h. An outline of the steps: as §1
Data set [25] has as its system Staphylococcus aureus. Nature of the data set: Antimicrobial activity against Staphylococcus aureus isolate CARTER 37 after 24 hrs by broth microdilution method. The following applies: isolate CARTER 37, 24 h. In kind it is functional. An outline of the steps:
as §2

The nature of data set [26]: Fraction unbound in CD1 mouse plasma at 2 uM by equilibrium dialysis. In kind it is ADME, cell-free. In outline:
(§3)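 Pooled CD-1 mouse plasma spiked to 2 µM final, equilibrium dialysis in triplicate against 100 mM PBS pH 7.4, 4 h at 37 °C with rotation; matrix-matched samples acetonitrile-precipitated, LC-MS/MS with internal standards. Unbound = free/total ×100; recovery = (free+total)/pre-dialysis ×100.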
Background: Equilibrium dialysis compares concentrations on both sides of a semipermeable membrane.

The nature of data set [27]: Protein binding in CD1 mouse plasma at 2 uM by equilibrium dialysis. In kind it is ADME, cell-free. The following applies: read-out: PPB (converted).
Data set [28] can be described thus: Drug recovery in CD1 mouse plasma at 2 uM by equilibrium dialysis. In kind it is ADME, cell-free. The note with it: read-out: Drug recovery. In outline:
as §3

For orientation: MIC means the smallest concentration in the dilution series that meets the test's criterion for growth inhibition. Read a high MIC as a less susceptible organism. Consider `C/C(=C\C(=O)OCCCCCCCCC(=O)O)C[C@@H]1OC[C@H](C[C@@H]2O[C@H]2[C@@H](C)[C@H](C)O)[C@@H](O)[C@H]1O` [MUPIROCIN], for which the MIC in the data set on Staphylococcus aureus [1] is 0.25 µg/mL (≈ 0.499 µM); with Staphylococcus aureus [2], 0.25 µg/mL (≈ 0.499 µM); in the data set with Staphylococcus aureus [3], over 16 µg/mL; against Staphylococcus aureus [4] it was 0.25 µg/mL (≈ 0.499 µM); in the data set on Staphylococcus aureus [5], 0.06 µg/mL (≈ 0.12 µM); against Staphylococcus aureus [6], 0.25 µg/mL (≈ 0.499 µM). For the same compound, the MIC in the data set on Staphylococcus aureus [7] is over 16 µg/mL; against Staphylococcus aureus [8], 0.25 µg/mL (≈ 0.499 µM); against Staphylococcus aureus [9], 0.25 µg/mL (≈ 0.499 µM); against Staphylococcus aureus [10], 0.25 µg/mL (≈ 0.499 µM); against Staphylococcus aureus [11], 0.25 µg/mL (≈ 0.499 µM); against Staphylococcus aureus [12] it was 0.25 µg/mL (≈ 0.499 µM). Besides, the MIC with Staphylococcus aureus [13] is 0.25 µg/mL (≈ 0.499 µM); against Staphylococcus aureus [14], 0.25 µg/mL (≈ 0.499 µM); against Staphylococcus aureus [15] it was over 16 µg/mL; against Staphylococcus aureus [16], over 16 µg/mL; in the data set on Staphylococcus aureus [17] it was over 16 µg/mL; against Staphylococcus aureus [18], 0.25 µg/mL (≈ 0.499 µM). The MIC is 0.25 µg/mL (≈ 0.499 µM) with Staphylococcus aureus [19]; over 16 µg/mL with Staphylococcus aureus [20]; over 16 µg/mL with Staphylococcus aureus [21]; 0.25 µg/mL (≈ 0.499 µM) in the data set on Staphylococcus aureus [22]; 0.25 µg/mL (≈ 0.499 µM) with Staphylococcus aureus [23]; over 16 µg/mL against Staphylococcus aureus [24]. The compound further had a minimum inhibitory concentration (MIC) with Staphylococcus aureus [25] of over 16 µg/mL.
For `CC(=O)CC(c1ccccc1)c1c(O)c2ccccc2oc1=O` (stereo not drawn) [WARFARIN], the fraction unbound at 2 µM in data set [26] and in data set [27] was 0.059 in each case. The recovery at 2 µM in [28] stood at 104%.

The values above are taken from ChEMBL document CHEMBL3352487, “Synthesis, antibacterial activity, and biological evaluation of formyl hydroxyamino derivatives as novel potent peptide deformylase inhibitors against drug-resistant bacteria” (Eur J Med Chem, 2014).
